Reference: ChEMBL document CHEMBL1132479, “Synthesis, physicochemical characterization, and biological evaluation of 2-(1'-hydroxyalkyl)-3-hydroxypyridin-4-ones: novel iron chelators with enhanced pFe(3+) values” (J Med Chem, 1999)

Legend:
[1] = Partition coefficient (logD7.4); format: physicochemical; details: octanol/water, pH 7.4
Outline: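 Partitioning between 1-octanol and 50 mM MOPS buffer pH 7.4 (mutually saturated) in an automated continuous-flow filter-probe system. Compound was dissolved in buffer to an absorbance of 0.5–1.5 at ~280 nm. The aqueous phase was separated by a hydrophilic cellulose filter and monitored spectrophotometrically. D7.4 was calculated after each octanol addition.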

[2] = Partition coefficient (logP); format: physicochemical; details: octanol/water
[3] = tested on: Rattus norvegicus; assay: (§1) Compound was tested in vivo for Iron mobilization efficacy against hepatocytes in normal fasted rats (loaded with [59Fe]-Ferritin).; format: functional, Hepatocyte; parameters: concentration or dose not given beside the values
Outline: (§2)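 Fasted normal rats (190–230 g) received [59Fe]ferritin by tail vein to label hepatocyte iron. One hour later chelator was given orally at 450 µmol/kg; controls received an equal volume of water. Rats were kept in metabolic cages, with food allowed 1 h after dosing and water unrestricted. At 24 h, liver and GI tract plus feces were gamma-counted. Mean ± SD, n=5.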

[4] = tested on: Rattus norvegicus; assay: Compound was tested in vivo for Iron mobilization against hepatocytes in normal fasted rats (loaded with [59Fe]-Ferritin).; format: functional, Hepatocyte; outline: as §2
[5] = pFe3+ (negative logarithm of the concentration of the free Iron(III) in solution) of the compound.; format: ADME
Outline: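 pFe3+ is the negative log of free Fe(III), calculated from the ligand pKa values and Fe(III) stability constants at total ligand 10^-5 M, total iron 10^-6 M, pH 7.4.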

[6] = Ligand pka1 value was investigated by potentiometric titration; format: physicochemical; details: read-out: pKa1
Outline: (§3)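 Simultaneous potentiometric and UV/vis titration in 0.1 M KCl (25 mL), acidified with 0.2 M HCl and titrated with 0.2 M KOH in 0.01-mL increments. Run at 25 ± 0.5 °C under argon. Electrode zero was set by a blank titration using Gran's plot. pKa values came from non-linear least-squares regression, accurate to ±0.02 pH unit.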

[7] = Ligand pka2 value was investigated by potentiometric titration; format: physicochemical; details: read-out: pKa2; outline: as §3
[8] = Ligand pka2 value was investigated by spectrophotometric titration; format: physicochemical; details: read-out: pKa2; outline: as §3
[9] = Affinity constant log K1 value for Fe(III) complex; format: ADME
Outline: (§4)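 Spectrophotometric titration of Fe(III) with ligand at a ligand:iron ratio of about 10:1, with 0.2 M KOH added by programmed autoburette. Full spectra were recorded across pH, e.g. 1.59–10.05 with [Fe(III)] = 1.8×10^-4 M. Cumulative stability constants were optimized by non-linear least-squares regression using the predetermined pKa values, electrode slope and electrode zero.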

[10] = Affinity constant log K2 value for Fe(III) complex; format: ADME; outline: as §4
[11] = Affinity constant log K3 value for Fe(III) complex; format: ADME; outline: as §4
[12] = Affinity constant log beta-3 value for Fe(III) complex; format: ADME; outline: as §4
[13] = tested on: Rattus norvegicus; assay: Compound was tested in vivo for Iron mobilization against hepatocytes in normal fasted rats ( loaded with [59Fe]-Ferritin).; format: functional, Hepatocyte; outline: as §2
[14] = tested on: Rattus norvegicus; assay: as §1; format: functional, Hepatocyte; outline: as §2
[15] = Ligand pka1 value was investigated by spectrophotometric titration; format: physicochemical; details: read-out: pKa1; outline: as §3
[16] = tested on: Rattus norvegicus; assay: Compound was tested in vivo for Iron mobilization efficacy against hepatocytes in normal fasted rats(loaded with [59Fe]-Ferritin).; format: functional, Hepatocyte
Outline: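 Normal fasted rats (190–230 g); hepatocyte iron labelled with [59Fe]ferritin given by tail vein. One hour later, chelator 450 µmol/kg was given orally; controls received an equivalent volume of water. Rats were housed in individual metabolic cages with urine and feces collected. Killed 24 h after ferritin; liver and GI tract with contents and feces were gamma counted. Means ± SD, n=5.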

Compound | logD [1] | logP [2] | Efficacy [3] [%] | Iron mobilization [4] [%] | pFe3 [5] | pKa [6] | pKa [7] | pKa [8] | Log K1 [9] | Log K2 [10] | Log K3 [11] | Log beta3 [12] | Iron mobilization [13] [%] | Iron mobilization [14] [%] | pKa [15] | Efficacy [16] [%]
O=C(OCCCn1ccc(=O)c(O)c1CO)c1ccccc1 | 0.749 | 0.749 | 52.1 | 56 |  |  |  |  |  |  |  |  |  |  |  | 
Cn1ccc(=O)c(O)c1CO | -1.32 | -1.32 | 4.6 | 8.44 | 20.9 | 2.92 | 9.11 | 9.11 | 14.47 | 11.27 | 9.58 | 35.3 |  |  |  | 
CCn1ccc(=O)c(O)c1CO | -0.854 | -0.854 | 29.4 |  | 21 | 2.8 | 9.27 |  | 14.66 | 11.16 | 9.43 | 35.3 | 33.3 |  |  | 
CCn1ccc(=O)c(O)c1C(C)O (stereo not drawn) | -0.575 | -0.575 | 50.6 |  | 21.4 | 3.03 | 8.77 |  | 15.21 | 10.97 | 8.9 | 35.1 |  | 54.5 |  | 
CC(O)c1c(O)c(=O)ccn1CCCO (stereo not drawn) | -1.12 | -1.12 | 10.6 | 14.5 | 21.5 | 2.98 | 8.72 |  | 14.93 | 10.87 | 8.87 | 34.7 |  |  |  | 
Cc1c(O)c(=O)ccn1CCCOC(=O)c1ccccc1 | 1.25 | 1.25 | 32.5 |  |  |  |  |  |  |  |  |  |  |  |  | 
O=c1ccn(CCCO)c(CO)c1O | -1.25 | -1.25 | 7.8 | 11.7 | 20.7 | 3.02 | 9.29 |  | 15.67 | 10.01 | 9.57 | 35.3 |  |  |  | 
Cc1cc(=O)c(O)c(C(C)O)n1C (stereo not drawn) | -0.606 | -0.606 | 44.5 | 48.4 | 21.5 | 3.54 | 8.99 |  | 15.38 | 11.09 | 9.05 | 35.5 |  |  |  | 
CCc1c(O)c(=O)ccn1CCOC(=O)C(C)(C)C | 1.16 | 1.16 | 19.1 |  |  |  |  |  |  |  |  |  |  |  |  | 
CCn1c(C)cc(=O)c(O)c1CO | -0.652 | -0.652 | 9 | 12.9 | 20.4 | 3.29 | 9.45 |  | 14.37 | 11.6 | 9.64 | 35.6 |  |  |  | 
CCc1c(O)c(=O)ccn1CCO |  |  | 12.9 |  |  |  |  |  |  |  |  |  |  |  |  | 
CCC(O)c1c(O)c(=O)cc(C)n1C (stereo not drawn) | -0.134 | -0.134 | 56.5 | 60.4 | 21 | 3.76 | 9 |  | 14.5 | 11.48 | 9.05 | 35 |  |  | 3.78 | 
Cc1cc(=O)c(O)c(CO)n1C | -1.01 | -1.01 | 0.6 | 4.5 | 20.4 | 3.32 | 9.44 |  | 14.39 | 11.57 | 9.55 | 35.5 |  |  |  | 
Cc1c(O)c(=O)ccn1CCCO |  |  | 26 |  |  |  |  |  |  |  |  |  |  |  |  | 
CCc1c(O)c(=O)ccn1CC |  |  | 55.8 |  | 19.7 | 3.81 | 9.93 |  | 15.2 | 11.76 | 9.84 | 36.8 |  |  |  | 
Cc1c(O)c(=O)ccn1C [DEFERIPRONE] |  |  |  |  | 19.4 |  | 9.77 |  | 14.56 | 12.19 | 9.69 | 36.4 |  |  |  | 9.5
